In ChEMBL document CHEMBL5032526 (Eur J Med Chem, 2021):

Columns and labels:
SARS-CoV-2 [1] = assay: Antiviral activity against SARS Cov-2 USA/WA1/2020 infected in Vero E6 cells assessed as reduction in virus-induced cytopathic effect preincubated for 1 hr followed by viral infection and measured after 48 hrs post infection; type: functional, organism-based; details: Severe acute respiratory syndrome coronavirus 2, USA/WA1/2020, Vero C1008
[2] = (§1) Cytotoxicity against human Calu-3 cells assessed as reduction in cell viability after 48 hrs by Cell-Tox green based fluorescence assay; details: Calu-3 cells
Summary of the method: (§2)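 Calu3 cells (1 x 10^4) were plated and exposed 24 h later to 3-fold serial compound dilutions. At 48 h, CellTox Green fluorescence was read, and CC50 was fitted by four-parameter nonlinear regression.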

SARS-CoV-2 [3] = assay: Antiviral activity against SARS coronavirus 2 USA/WA1/2020 infected in Calu-3 cells assessed as reduction in virus-induced cytopathic effect preincubated for 1 hr followed by viral infection and measured after 48 hrs; type: functional, organism-based; details: Severe acute respiratory syndrome coronavirus 2, USA/WA1/2020, Calu-3
[4] = (§3) Cytotoxicity against human Huh-7 cells assessed as reduction in cell viability measured after 24 hrs by CellTiter-Glo analysis; type: cell-based; details: Huh-7 cells
Ebolavirus [5] = assay: Antiviral activity against Ebola virus trVLP infected in human Huh-7 cells pretreated for 1 hrs followed by viral infection and measured after 24 hrs by dual luciferase reporter assay; type: functional, organism-based; details: Orthoebolavirus
Summary of the method: (§4)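 Huh-7 cells were transfected in suspension with EBOV VP35, NP, VP30 and L plasmids plus constitutive firefly (ce-FF). At 24 h, compounds were added in triplicate (0-50 µM, 2-fold series) for 1 h before trVLP infection.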

Ebolavirus [6] = assay: Antiviral activity against Ebola virus constitutively expressed firefly infected in human Huh-7 cells expressing pretreated for 1 hrs followed by viral infection and measured after 24 hrs by dual luciferase reporter assay; type: functional, organism-based; details: Orthoebolavirus; summary of the method: as §4
Ebolavirus [7] = assay: Antiviral activity against wild type Ebola virus infected in human HeLa cells assessed as reduction in viral infection measured after 24 hrs by Hoechst 33342 staining based microscopic analysis; type: functional, organism-based; details: Orthoebolavirus
[8] = Metabolic stability in human plasma assessed as drug degradation at 10 uM after 1 hr by LC-QTOF-MS analysis; type: ADME, cell-free; details: read-out: Drug degradation
Summary of the method: (§5)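 Compound (10 µM) was incubated in human plasma at 37 °C, with aliquots taken from 0 to 24 h. Proteins were precipitated with cold ethanol (30 min, -20 °C), and samples were centrifuged and concentrated. Analysis was by LC-QTOF-MS with a ±0.1 m/z EIC window, and % digestion was calculated from peak area relative to 0 min.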

[9] = Metabolic stability in human plasma assessed as compound remaining at 10 uM after 2 hrs by LC-QTOF-MS analysis; type: ADME, cell-free; summary of the method: as §5
SARS-CoV-2 [10] = assay: Antiviral activity against SARS Cov-2 USA_WA1/2020 infected in human Calu-3 cells measured upto 72 hrs by qRT-PCR method; type: functional, organism-based; details: Severe acute respiratory syndrome coronavirus 2, USA_WA1/2020, Calu-3, 72 h
SARS-CoV-2 [11] = assay: Antiviral activity against SARS Cov-2 USA_WA1/2020 infected in HAE cells measured upto 72 hrs by qRT-PCR method; type: functional, organism-based; details: Severe acute respiratory syndrome coronavirus 2, USA_WA1/2020, HAE
[12] = Selectivity index, ratio of CC50 for human Huh-7 cells to IC50 for Antiviral activity against Ebola virus trVLP infected in human Huh-7 cells; type: toxicity, cell-based; details: read-out: Ratio CC50/IC50
[13] = Selectivity index, ratio of CC50 for African green monkey Vero E6 cells to IC50 for Antiviral activity against SARS coronavirus 2 USA/WA1/2020 infected in Vero E6 cells assessed as reduction in virus-induced cytopathic effect; type: toxicity, cell-based, Vero C1008; details: read-out: Ratio CC50/IC50
Calu-3 = assay: as §1; details: calu-3, 48 h; summary of the method: as §2
[14] = Selectivity index, ratio of CC50 for human Calu-3 cells to IC50 for Antiviral activity against SARS coronavirus 2 USA/WA1/2020 infected in human Calu3 cells assessed as reduction in virus-induced cytopathic effect; type: toxicity, cell-based; details: read-out: Ratio CC50/IC50
Huh-7 = assay: as §3; type: cell-based; details: huh-7, 24 h
[15] = Selectivity index, ratio of CC50 for human Huh-7 cells to IC50 for Antiviral activity against Ebola virus constitutively expressed firefly; type: toxicity; details: read-out: Ratio CC50/IC50
[16] = Metabolic stability in human plasma assessed as compound remaining at 10 uM after 4 hrs by LC-QTOF-MS analysis; type: ADME, cell-free; details: read-out: Stability; summary of the method: as §5

For CCC(CC)COC(=O)[C@H](C)N[P@](=O)(OC[C@H]1O[C@@](C#N)(c2ccc3c(N)ncnn23)[C@H](O)[C@@H]1O)Oc1ccccc1, the IC50 (SARS-CoV-2 [1]) was 0.85 µM, the CC50 at 48 h [2] was > 50 µM and the IC50 (SARS-CoV-2 [3]) was 0.06 µM. The CC50 at 24 h [4] was > 50 µM, the IC50 (Ebolavirus [5]) was 0.32 µM and the IC50 (Ebolavirus [6]) was 24 µM. The IC50 (Ebolavirus [7]) was 1 µM, the metabolised at 1 h, 10 µM [8] was 13% and the remaining at 2 h, 10 µM ([9]; read-out: Stability) was 47%. For the same compound, the EC50 (SARS-CoV-2 [10]) was 0.28 µM and the EC50 (SARS-CoV-2 [11]) was 0.01 µM.

For CCSCCCCCCCCCCCC(=O)O[C@H]1[C@@H](O)[C@](C#N)(c2ccc3c(N)ncnn23)O[C@@H]1CO[P@@](=O)(N[C@H](C)C(=O)OCC(CC)CC)Oc1ccccc1, the selectivity ratio [12] was 82.1, the IC50 (SARS-CoV-2 [1]) was 2.4 µM and the selectivity ratio [13] was > 20.5. The CC50 (Calu-3) was > 50 µM, the IC50 (SARS-CoV-2 [3]) was 0.25 µM and the selectivity ratio [14] was > 200. For the same compound, the CC50 (Huh-7) was 23 µM, the IC50 (Ebolavirus [5]) was 0.28 µM and the IC50 (Ebolavirus [6]) was > 50 µM.

For CCSCCCCCCCCCCCC(=O)O, the selectivity ratio [12] was > 50, the IC50 (SARS-CoV-2 [1]) was > 50 µM and the CC50 (Huh-7) was > 50 µM. The IC50 (Ebolavirus [5]) was > 50 µM and the IC50 (Ebolavirus [6]) was > 50 µM.

With CCCCCCCCCCCCCC(=O)O[C@H]1[C@@H](OC(=O)CCCCCCCCCCCCC)[C@](C#N)(c2ccc3c(N)ncnn23)O[C@@H]1CO[P@@](=O)(N[C@H](C)C(=O)OCC(CC)CC)Oc1ccccc1 the selectivity ratio [12] was > 4.13, the IC50 (SARS-CoV-2 [1]) was 31 µM and the selectivity ratio [13] was > 1.59. For the same compound, the CC50 (Huh-7) was > 50 µM, the IC50 (Ebolavirus [5]) was 12.1 µM and the IC50 (Ebolavirus [6]) was > 50 µM.

With CCCCCCCCCCOCCC(=O)O the selectivity ratio [12] was > 50, the IC50 (SARS-CoV-2 [1]) was > 50 µM and the CC50 (Huh-7) was > 50 µM. For the same compound, the IC50 (Ebolavirus [5]) was > 50 µM and the IC50 (Ebolavirus [6]) was > 50 µM.

For CCSCCCCCCCCCCCC(=O)O[C@@H]1[C@H](O)[C@@H](CO[P@@](=O)(N[C@H](C)C(=O)OCC(CC)CC)Oc2ccccc2)O[C@@]1(C#N)c1ccc2c(N)ncnn12, the selectivity ratio [12] was 164, the IC50 (SARS-CoV-2 [1]) was 3.5 µM and the selectivity ratio [13] was > 14.2. The CC50 (Huh-7) was 41 µM, the IC50 (Ebolavirus [5]) was 0.25 µM and the IC50 (Ebolavirus [6]) was 29 µM. For the same compound, the selectivity ratio [15] was 1.41.

For CCCCCCCCCCCCCCCC(=O)O[C@@H]1[C@H](O)[C@@H](CO[P@@](=O)(N[C@H](C)C(=O)OCC(CC)CC)Oc2ccccc2)O[C@@]1(C#N)c1ccc2c(N)ncnn12, the selectivity ratio [12] was > 6.94, the CC50 (Calu-3) was > 50 µM and the IC50 (SARS-CoV-2 [3]) was 3.6 µM. For the same compound, the selectivity ratio [14] was > 13.9, the CC50 (Huh-7) was > 50 µM and the IC50 (Ebolavirus [5]) was 7.2 µM. The IC50 (Ebolavirus [6]) was > 50 µM.

In the case of CCCCCCCCCCCCCC(=O)O[C@@H]1[C@H](O)[C@@H](CO[P@@](=O)(N[C@H](C)C(=O)OCC(CC)CC)Oc2ccccc2)O[C@@]1(C#N)c1ccc2c(N)ncnn12, the selectivity ratio [12] is reported as > 74.6, the IC50 (SARS-CoV-2 [1]) is reported as 2.4 µM and the selectivity ratio [13] is reported as > 20.7. For the same compound, the CC50 (Calu-3) was > 50 µM, the IC50 (SARS-CoV-2 [3]) was 0.29 µM and the selectivity ratio [14] was > 172. For the same compound, the CC50 (Huh-7) was > 50 µM, the IC50 (Ebolavirus [5]) was 0.67 µM and the IC50 (Ebolavirus [6]) was > 50 µM.

In the case of CCC(CC)COC(=O)[C@@H](C)N[P@](=O)(OC[C@H]1O[C@@](C#N)(c2ccc3c(N)ncnn23)[C@H](O)[C@@H]1OC(=O)CCCCCCCCCCCN=[N+]=[N-])Oc1ccccc1, the selectivity ratio [12] is reported as 44.4, the IC50 (SARS-CoV-2 [1]) is reported as 3 µM and the selectivity ratio [13] is reported as > 16.6. The CC50 (Calu-3) was > 50 µM, the IC50 (SARS-CoV-2 [3]) was 0.51 µM and the selectivity ratio [14] was > 98. The CC50 (Huh-7) was 20 µM, the IC50 (Ebolavirus [5]) was 0.45 µM and the IC50 (Ebolavirus [6]) was > 50 µM. For the same compound, the IC50 (Ebolavirus [7]) was 0.83 µM, the Stability ([9]; 2 h, 10 µM) was “Stable” and the remaining at 4 h, 10 µM [16] was 77.9%.

In the case of [N-]=[N+]=NCCCCCCCCCCCC(=O)O, the selectivity ratio [12] is reported as > 50, the IC50 (SARS-CoV-2 [1]) is reported as > 50 µM and the CC50 (Huh-7) is reported as > 50 µM. For the same compound, the IC50 (Ebolavirus [5]) was > 50 µM and the IC50 (Ebolavirus [6]) was > 50 µM.

For CCCCCCCCCCOCCC(=O)O[C@H]1[C@@H](O)[C@](C#N)(c2ccc3c(N)ncnn23)O[C@@H]1CO[P@@](=O)(N[C@H](C)C(=O)OCC(CC)CC)Oc1ccccc1, the selectivity ratio [12] was 46.3, the IC50 (SARS-CoV-2 [1]) was 2 µM and the selectivity ratio [13] was > 25.6. The CC50 (Calu-3) was 34.3 µM, the IC50 (SARS-CoV-2 [3]) was 0.18 µM and the selectivity ratio [14] was > 191. For the same compound, the CC50 (Huh-7) was 7.4 µM, the IC50 (Ebolavirus [5]) was 0.16 µM and the IC50 (Ebolavirus [6]) was 14 µM. The selectivity ratio [15] was 0.529.

In the case of CCCCCCCCCCOCCC(=O)O[C@@H]1[C@H](O)[C@@H](CO[P@@](=O)(N[C@H](C)C(=O)OCC(CC)CC)Oc2ccccc2)O[C@@]1(C#N)c1ccc2c(N)ncnn12, the selectivity ratio [12] is reported as 50, the IC50 (SARS-CoV-2 [1]) is reported as 4.6 µM and the selectivity ratio [13] is reported as > 10.9. It also gave a CC50 (Huh-7) of 15 µM, an IC50 (Ebolavirus [5]) of 0.3 µM and an IC50 (Ebolavirus [6]) of 36 µM. It also gave a selectivity ratio [15] of 0.417.

With CCCCCCCCCCCCCCCC(=O)O[C@H]1[C@@H](O)[C@](C#N)(c2ccc3c(N)ncnn23)O[C@@H]1CO[P@@](=O)(N[C@H](C)C(=O)OCC(CC)CC)Oc1ccccc1 the selectivity ratio [12] was > 172, the CC50 (Calu-3) was > 50 µM and the IC50 (SARS-CoV-2 [3]) was 1.6 µM. The selectivity ratio [14] was > 32.3, the CC50 (Huh-7) was > 50 µM and the IC50 (Ebolavirus [5]) was 2.9 µM. For the same compound, the IC50 (Ebolavirus [6]) was > 50 µM.

With CCCCCCCCCCCCCC(=O)O [MYRISTIC ACID] the selectivity ratio [12] was > 50, the IC50 (SARS-CoV-2 [1]) was > 50 µM and the CC50 (Huh-7) was > 50 µM. For the same compound, the IC50 (Ebolavirus [5]) was > 50 µM and the IC50 (Ebolavirus [6]) was > 50 µM.

With CCC(CC)COC(=O)[C@@H](C)N[P@](=O)(OC[C@H]1O[C@@](C#N)(c2ccc3c(N)ncnn23)[C@H](OC(=O)CCCCCCCCCCCN=[N+]=[N-])[C@@H]1O)Oc1ccccc1 the selectivity ratio [12] was 54, the IC50 (SARS-CoV-2 [1]) was 4.6 µM and the selectivity ratio [13] was > 10.9. The CC50 at 24 h [4] was 27 µM, the IC50 (Ebolavirus [5]) was 0.5 µM and the IC50 (Ebolavirus [6]) was > 50 µM. The IC50 (Ebolavirus [7]) was 0.19 µM.

In the case of CCCCCCCCCCCCCC(=O)O[C@H]1[C@@H](O)[C@](C#N)(c2ccc3c(N)ncnn23)O[C@@H]1CO[P@@](=O)(N[C@H](C)C(=O)OCC(CC)CC)Oc1ccccc1, the selectivity ratio [12] is reported as > 70.4, the IC50 (SARS-CoV-2 [1]) is reported as 2.3 µM and the selectivity ratio [13] is reported as > 22.1. The CC50 (Calu-3) was > 50 µM, the IC50 (SARS-CoV-2 [3]) was 0.24 µM and the selectivity ratio [14] was > 208. The CC50 (Huh-7) was > 50 µM, the IC50 (Ebolavirus [5]) was 0.71 µM and the IC50 (Ebolavirus [6]) was > 50 µM.
